Laboratory results from ChEMBL document CHEMBL1144540, “Analgesic agents without gastric damage: design and synthesis of structurally simple benzenesulfonanilide-type cyclooxygenase-1-selective inhibitors” (Bioorg Med Chem, 2007).
Activity calls are given as the source filed them. No cut-off for these calls is given here.

Tests used:
[1] = biological target: T1, Prostaglandin G/H synthase 1 (Ovis aries) (UniProt P05979); experiment: Inhibition of ovine COX1 at 100 uM
T1 sequence (whole entry): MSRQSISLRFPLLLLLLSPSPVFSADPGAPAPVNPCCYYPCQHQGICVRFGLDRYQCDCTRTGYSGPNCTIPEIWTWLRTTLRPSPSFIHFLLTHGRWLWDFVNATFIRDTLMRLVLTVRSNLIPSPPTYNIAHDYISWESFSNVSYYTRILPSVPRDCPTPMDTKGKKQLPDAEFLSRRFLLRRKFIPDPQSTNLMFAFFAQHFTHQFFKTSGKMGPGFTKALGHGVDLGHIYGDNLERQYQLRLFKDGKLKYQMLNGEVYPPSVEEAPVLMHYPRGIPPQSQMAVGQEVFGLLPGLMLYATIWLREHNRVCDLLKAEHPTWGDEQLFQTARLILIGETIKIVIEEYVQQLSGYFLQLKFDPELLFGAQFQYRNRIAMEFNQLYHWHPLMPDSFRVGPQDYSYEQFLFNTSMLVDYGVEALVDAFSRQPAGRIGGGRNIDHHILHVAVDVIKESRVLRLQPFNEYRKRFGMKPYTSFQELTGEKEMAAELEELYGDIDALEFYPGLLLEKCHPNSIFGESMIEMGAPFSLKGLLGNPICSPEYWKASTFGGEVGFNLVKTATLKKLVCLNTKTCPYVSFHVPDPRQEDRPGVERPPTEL
Summary of the method: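 Colorimetric ovine COX inhibitor screening kit, run per the supplier's protocol. […] Each experiment was run at least twice and the mean was reported.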

Rattus norvegicus [2] = experiment: Effect on gastric damage in rat assessed as induction of gastric ulcer at 30 mg/kg, po after 5 hrs; format: functional, organism-based; parameters: dose 30 mg/kg; conditions: Stomach
Summary of the method: (§1)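 Male rats, 170–200 g, given a single oral dose in 0.5% CMC vehicle (n = 3–5 per group). Ulcer lengths were measured in millimetres and summed to give an overall gastric damage score per rat. Data are means with SEM.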

[3] = biological target: T2, Prostaglandin G/H synthase 1 (Ovis aries, UniProt P05979); experiment: Inhibition of ovine COX1
T2 sequence (P05979 whole entry): T1 sequence (whole entry)
Summary of the method: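 Colorimetric ovine COX inhibitor screening kit, run per the supplier's protocol. Each experiment was run at least twice and the mean was reported.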

Rattus norvegicus [4] = experiment: Effect on gastric damage in rat assessed as induction of gastric ulcer at 10 mg/kg, po after 5 hrs; format: functional, organism-based; parameters: dose 10 mg/kg; conditions: Stomach; summary of the method: as §1

inhibition [1] [%]	SMILES	other results
48	CN(c1ccccc1)S(=O)(=O)c1ccc(N)cc1	
18	CN(c1ccc(I)cc1)S(=O)(=O)c1ccc(N)cc1	
7	Nc1ccc(NS(=O)(=O)c2ccc(Cl)cc2)c(C(F)(F)F)c1	
21	Cc1ccccc1NS(=O)(=O)c1ccc(C(=O)O)cc1	
	CC(=O)Oc1ccccc1C(=O)O	Activity (Rattus norvegicus [2]): Active
18	Nc1ccc(S(=O)(=O)Nc2ccc(I)cc2)cc1	
70	Nc1ccc(S(=O)(=O)Nc2ccc(Cl)cc2)cc1	IC50 [3]: 12 µM
11	CS(=O)(=O)Nc1ccc(S(=O)(=O)Nc2ccc(Cl)cc2)cc1	
5	Cc1ccccc1NS(=O)(=O)c1ccc(N)cc1	
12	Cc1ccc(NS(=O)(=O)c2ccc(NS(C)(=O)=O)cc2)cc1	
0	Cc1cc(C)cc(NS(=O)(=O)c2ccc(NS(C)(=O)=O)cc2)c1	
0	Nc1ccc(S(=O)(=O)Nc2ccccc2)cc1	
0	CN(c1ccc(F)cc1)S(=O)(=O)c1ccc(N)cc1	
6	O=[N+]([O-])c1ccc(S(=O)(=O)Nc2ccc(Cl)cc2)cc1	
13	Cc1cc(C)cc(NS(=O)(=O)c2ccc(N)cc2)c1	
1	COc1cc(N)ccc1NS(=O)(=O)c1ccc(Cl)cc1	
25	O=C(O)c1ccc(S(=O)(=O)Nc2cc(C(F)(F)F)cc(C(F)(F)F)c2)cc1	
73	COc1cc(N)ccc1N(C)S(=O)(=O)c1ccc(Cl)cc1	IC50 [3]: 20 µM
0	O=C(O)c1ccc(S(=O)(=O)Nc2ccc(C(F)(F)F)cc2)cc1	

inhibition [1] [%]	SMILES	other results
3	COc1ccc(NS(=O)(=O)c2ccc(C(=O)O)cc2)cc1	
	COc1ccc2c(c1)c(CC(=O)O)c(C)n2C(=O)c1ccc(Cl)cc1	Activity (Rattus norvegicus [4]): Active
3	Cc1cccc(NS(=O)(=O)c2ccc(NS(C)(=O)=O)cc2)c1	
0	Cc1ccccc1NS(=O)(=O)c1ccc([N+](=O)[O-])cc1	
15	Nc1ccc(S(=O)(=O)Nc2ccc(F)cc2)cc1	
14	Nc1ccc(S(=O)(=O)Nc2ccc(C(F)(F)F)cc2)cc1	
78	CN(c1ccc(Cl)cc1)S(=O)(=O)c1ccc(N)cc1	IC50 [3]: 3.2 µM
0	Cc1ccccc1NS(=O)(=O)c1ccc(NS(C)(=O)=O)cc1	
44	Cc1ccc(NS(=O)(=O)c2ccc([N+](=O)[O-])cc2)cc1	
3	Nc1ccc(NS(=O)(=O)c2ccc(Cl)cc2)cc1	
21	CN(c1ccc(Br)cc1)S(=O)(=O)c1ccc(N)cc1	
7	Cc1cc(N)ccc1NS(=O)(=O)c1ccc(Cl)cc1	
23	Nc1ccc(S(=O)(=O)Nc2ccc(Br)cc2)cc1	
0	Cc1cc(C)cc(NS(=O)(=O)c2ccc([N+](=O)[O-])cc2)c1	
18	Nc1ccc(S(=O)(=O)Nc2cccc(Cl)c2)cc1	
11	O=C(O)c1ccc(S(=O)(=O)Nc2ccccc2)cc1	
68	CN(c1ccc(N)cc1)S(=O)(=O)c1ccc(Cl)cc1	IC50 [3]: 9.2 µM
0	CS(=O)(=O)Nc1ccc(S(=O)(=O)Nc2ccccc2)cc1	
39	CN(c1ccc(Cl)cc1)S(=O)(=O)c1cccc(N)c1	

inhibition [1] [%]	SMILES	other results
1	O=[N+]([O-])c1ccc(S(=O)(=O)Nc2ccc(C(F)(F)F)cc2)cc1	
0	CCCN(c1ccc(Cl)cc1)S(=O)(=O)c1ccc(N)cc1	
52	Cc1ccc(NS(=O)(=O)c2ccc(N)cc2)cc1	
8	CS(=O)(=O)Nc1ccc(S(=O)(=O)Nc2ccc(C(F)(F)F)cc2)cc1	
9	CN(c1ccc(C(F)(F)F)cc1)S(=O)(=O)c1ccc(N)cc1	
6	COc1ccc(N(C)S(=O)(=O)c2ccc(N)cc2)cc1	
0	Cc1cccc(NS(=O)(=O)c2ccc(C(=O)O)cc2)c1	
0	CS(=O)(=O)Nc1ccc(S(=O)(=O)Nc2cc(C(F)(F)F)cc(C(F)(F)F)c2)cc1	
10	CCN(c1ccc(Cl)cc1)S(=O)(=O)c1ccc(N)cc1	
8	COc1ccc(NS(=O)(=O)c2ccc(NS(C)(=O)=O)cc2)cc1	
0	COc1ccc(NS(=O)(=O)c2ccc([N+](=O)[O-])cc2)cc1	
6	Nc1ccc(S(=O)(=O)Nc2ccc(Cl)cc2Cl)cc1	
8	Cc1cccc(NS(=O)(=O)c2ccc(N)cc2)c1	
77	Cc1cc(N)ccc1N(C)S(=O)(=O)c1ccc(Cl)cc1	IC50 [3]: 26 µM
0	O=[N+]([O-])c1ccc(S(=O)(=O)Nc2ccccc2)cc1	
53	Nc1ccc(S(=O)(=O)Nc2ccccc2Cl)cc1	
21	Cc1ccc(N(C)S(=O)(=O)c2ccc(N)cc2)cc1	
3	Cc1cccc(NS(=O)(=O)c2ccc([N+](=O)[O-])cc2)c1	

SMILES	inhibition [1] [%]	other results
O=[N+]([O-])c1ccc(S(=O)(=O)Nc2cc(C(F)(F)F)cc(C(F)(F)F)c2)cc1	19	
Nc1ccc(S(=O)(=O)Nc2cc(C(F)(F)F)cc(C(F)(F)F)c2)cc1	30	
